Assay results taken from ChEMBL document CHEMBL1121570, “3-(4-Piperidinylalkyl)indoles, selective inhibitors of neuronal 5-hydroxytryptamine uptake” (J Med Chem, 1980).
Calls of active or inactive are those of the source. The calls are words filed in the database; no cut-off is given here.

Legend:
[1] = system: Mus musculus; assay: Potentiation of 5-HTP in mouse after subcutaneous administration.; type: functional, organism-based
How it was run: (§1)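 Mice in groups of eight received L-5-HTP 100 mg/kg ip in 0.9% NaCl. Drug was given sc 30 min after 5-HTP. Tremor was rated at 75 min (0 none, 1 moderate, 2 severe). ED50 is the dose giving a mean score of 1, derived from the group global scores.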

[2] = system: Rattus norvegicus; assay: Antagonism of tetrabenazine ptosis in rat after oral administration; type: functional
How it was run: (§2)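 Rats dosed orally 0.5 h before tetrabenazine (10 mg/kg, sc). Ptosis scored present or absent 1 h later. ED50 taken as the dose preventing ptosis in 50% of animals.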

[3] = target: Sodium-dependent serotonin transporter (Homo sapiens, UniProt P31645); type: functional, organism-based
[4] = target: Sodium-dependent dopamine transporter (Rattus norvegicus, UniProt P23977); assay: Inhibition of uptake of dopamine (DA) rat brain striatum; type: functional, tissue-based
How it was run: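 Brain synaptosomes from immature female rats (19-21 days) were incubated 5 min at 37 °C with labelled amine at 10⁻⁷ M. Four to six drug concentrations were run in duplicate. IC50 is the concentration inhibiting uptake by 50%.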

[5] = target: Norepinephrine transporter (Rattus norvegicus, UniProt Q9WTR4); assay: Inhibition of uptake of noradrenaline in rat brain hypothalamus; type: functional, tissue-based
How it was run: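 Brain synaptosomes from immature female rats (19-21 days) were incubated 5 min at 37 °C with labelled amine at 10⁻⁷ M. Four to six drug concentrations were run in duplicate.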

[6] = target: Sodium-dependent serotonin transporter (Rattus norvegicus, UniProt P31652); assay: Inhibition of uptake of 5-HT in rat brain cortex; type: functional, tissue-based
[7] = system: Mus musculus; assay: Compound was tested for potentiation of 5-HTP in mouse after subcutaneous administration; type: functional; details: sc; how it was run: as §1
[8] = system: Rattus norvegicus; assay: Antagonism of tetrabenazine ptosis in rat after oral administration.; type: functional, organism-based; how it was run: as §2
[9] = system: Mus musculus; assay: Compound was tested for potentiation of 5-HTP in mouse after subcutaneous administration; Inactive at the dose 3 mg/kg; type: functional, organism-based; set-up: dose 3 mg/kg; how it was run: as §1
[10] = system: Rattus norvegicus; assay: Antagonism of tetrabenazine ptosis in rat after oral administration; Inactive at the dose 10 mg/kg; type: functional, organism-based; set-up: dose 10 mg/kg; how it was run: as §2
[11] = system: Mus musculus; assay: Compound was tested for potentiation of 5-HTP in mouse after subcutaneous administration; Inactive at 25 mg/kg; type: functional, organism-based; set-up: dose 25 mg/kg; how it was run: as §1

Chain of Sodium-dependent serotonin transporter (Rattus norvegicus, UniProt P31652) (P31652 whole entry): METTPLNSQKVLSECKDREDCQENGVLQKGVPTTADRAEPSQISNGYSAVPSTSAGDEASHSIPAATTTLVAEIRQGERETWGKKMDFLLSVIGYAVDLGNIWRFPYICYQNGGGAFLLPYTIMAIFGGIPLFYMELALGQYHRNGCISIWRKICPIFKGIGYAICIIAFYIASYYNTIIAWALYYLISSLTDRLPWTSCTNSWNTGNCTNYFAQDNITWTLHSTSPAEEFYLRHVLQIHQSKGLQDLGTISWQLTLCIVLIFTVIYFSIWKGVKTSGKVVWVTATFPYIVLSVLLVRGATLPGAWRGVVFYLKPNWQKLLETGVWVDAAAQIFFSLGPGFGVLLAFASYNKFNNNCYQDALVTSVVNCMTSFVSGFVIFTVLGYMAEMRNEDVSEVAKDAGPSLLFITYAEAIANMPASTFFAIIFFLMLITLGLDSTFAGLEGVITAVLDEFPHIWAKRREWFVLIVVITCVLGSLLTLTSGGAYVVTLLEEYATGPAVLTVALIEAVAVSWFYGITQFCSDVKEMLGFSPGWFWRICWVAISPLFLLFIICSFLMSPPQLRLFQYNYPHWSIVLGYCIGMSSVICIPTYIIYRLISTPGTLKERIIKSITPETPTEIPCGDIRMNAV
Chain of Sodium-dependent dopamine transporter (P23977 whole entry): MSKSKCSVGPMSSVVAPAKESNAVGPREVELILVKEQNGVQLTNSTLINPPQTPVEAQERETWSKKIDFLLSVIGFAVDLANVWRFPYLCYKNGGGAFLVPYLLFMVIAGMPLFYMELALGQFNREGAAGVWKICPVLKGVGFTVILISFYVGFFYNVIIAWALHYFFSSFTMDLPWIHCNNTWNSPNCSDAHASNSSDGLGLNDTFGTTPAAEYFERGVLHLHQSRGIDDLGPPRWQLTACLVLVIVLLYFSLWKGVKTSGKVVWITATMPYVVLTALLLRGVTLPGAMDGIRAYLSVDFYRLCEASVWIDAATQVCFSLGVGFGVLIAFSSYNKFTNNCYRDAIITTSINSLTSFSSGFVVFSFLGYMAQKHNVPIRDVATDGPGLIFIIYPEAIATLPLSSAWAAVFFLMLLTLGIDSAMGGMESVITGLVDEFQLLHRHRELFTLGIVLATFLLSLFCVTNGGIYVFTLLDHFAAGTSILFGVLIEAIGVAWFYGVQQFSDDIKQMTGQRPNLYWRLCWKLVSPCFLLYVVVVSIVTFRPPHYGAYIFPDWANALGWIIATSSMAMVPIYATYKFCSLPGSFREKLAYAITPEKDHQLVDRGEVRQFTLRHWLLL
Chain of Norepinephrine transporter (Q9WTR4 whole entry): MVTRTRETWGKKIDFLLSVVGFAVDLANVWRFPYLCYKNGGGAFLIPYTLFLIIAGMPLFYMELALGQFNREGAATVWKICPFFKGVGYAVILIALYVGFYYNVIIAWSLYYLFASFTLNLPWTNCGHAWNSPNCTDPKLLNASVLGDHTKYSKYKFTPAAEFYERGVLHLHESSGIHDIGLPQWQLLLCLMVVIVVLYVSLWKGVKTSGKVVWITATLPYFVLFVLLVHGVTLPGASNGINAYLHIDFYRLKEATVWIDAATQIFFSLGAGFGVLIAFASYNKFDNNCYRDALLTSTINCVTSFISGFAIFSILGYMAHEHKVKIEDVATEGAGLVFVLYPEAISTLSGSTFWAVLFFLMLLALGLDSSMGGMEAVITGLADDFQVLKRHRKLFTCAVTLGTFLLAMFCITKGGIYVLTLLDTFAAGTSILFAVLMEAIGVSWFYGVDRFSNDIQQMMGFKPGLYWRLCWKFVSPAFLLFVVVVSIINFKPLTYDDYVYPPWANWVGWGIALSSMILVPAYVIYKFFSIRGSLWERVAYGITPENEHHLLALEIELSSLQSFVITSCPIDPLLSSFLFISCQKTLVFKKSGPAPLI
Chain of Sodium-dependent serotonin transporter (Homo sapiens, UniProt P31645) (P31645 whole entry): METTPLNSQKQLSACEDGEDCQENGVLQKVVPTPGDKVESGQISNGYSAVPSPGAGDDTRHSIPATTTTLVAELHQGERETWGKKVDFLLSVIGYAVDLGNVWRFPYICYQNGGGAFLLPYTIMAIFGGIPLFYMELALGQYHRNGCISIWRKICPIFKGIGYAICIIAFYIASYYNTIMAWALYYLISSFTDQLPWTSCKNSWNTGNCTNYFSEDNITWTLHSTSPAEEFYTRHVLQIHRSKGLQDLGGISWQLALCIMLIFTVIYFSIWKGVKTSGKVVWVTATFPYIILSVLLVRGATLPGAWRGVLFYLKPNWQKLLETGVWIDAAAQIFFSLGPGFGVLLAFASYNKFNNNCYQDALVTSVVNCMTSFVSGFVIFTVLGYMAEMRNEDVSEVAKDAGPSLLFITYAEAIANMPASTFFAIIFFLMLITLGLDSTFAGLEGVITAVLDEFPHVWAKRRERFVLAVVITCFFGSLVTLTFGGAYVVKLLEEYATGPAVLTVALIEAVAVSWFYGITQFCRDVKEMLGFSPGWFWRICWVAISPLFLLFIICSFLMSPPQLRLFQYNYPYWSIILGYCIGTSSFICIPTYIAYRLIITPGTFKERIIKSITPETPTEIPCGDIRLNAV

SMILES | ED50 [1] | AD50 [2] [mg/kg] | IC50 [3] [µM] | IC50 [4] [µM] | IC50 [5] [µM] | IC50 [6] [µM] | ED50 [7] [mg/kg] | AD50 [8] | ED50 [9] | AD50 [10] | ED50 [11]
O=C(O)/C=C/C(=O)O.c1ccc(-n2cc(CCC3CCNCC3)c3ccccc32)cc1 | inactive | > 100 | > 1 | 20 | 0.4 | 1 | – | – | – | – | –
c1ccc2c(CCC3CCNCC3)c[nH]c2c1 [INDALPINE] | – | – | 0.03 | 18 | 1.6 | 0.01 | 4 | – | – | – | –
CN1CCC(CCc2cn(C)c3ccccc23)CC1 | inactive | – | > 1 | > 100 | > 10 | 1.7 | – | inactive | – | – | –
Oc1ccc2[nH]cc(CCC3CCNCC3)c2c1 | inactive | – | 0.02 | 2.7 | 1 | 0.6 | – | inactive | – | – | –
Brc1ccc2[nH]cc(CC3CCNCC3)c2c1 | – | 10 | 1 | 8 | 0.6 | 0.7 | – | – | inactive | – | –
c1ccc(Cn2cc(CCC3CCNCC3)c3ccccc32)cc1 | inactive | – | > 1 | 0.3 | 5 | 1.9 | – | inactive | – | – | –
Fc1ccc2[nH]cc(CC3CCNCC3)c2c1 | – | 100 | 0.17 | 7 | 1 | – | 32 | – | – | – | –
Oc1ccc2c(CCC3CCNCC3)c[nH]c2c1 | inactive | – | > 1 | 0.15 | 0.6 | 1.5 | – | inactive | – | – | –
c1ccc(-c2[nH]c3ccccc3c2CCC2CCNCC2)cc1 | inactive | – | > 1 | 3.5 | 1.5 | 2.2 | – | inactive | – | – | –
Clc1ccc2[nH]cc(CC3CCNCC3)c2c1 | – | – | > 1 | 12 | 1.8 | 0.7 | – | – | inactive | inactive | –
c1ccc2c(CC3CCNCC3)c[nH]c2c1 | – | – | 0.55 | 20 | 1.5 | 0.05 | 10 | inactive | – | – | –
Clc1ccc2[nH]cc(CCC3CCNCC3)c2c1 | inactive | – | 0.22 | 1.5 | 0.65 | 0.13 | – | inactive | – | – | –
CN1CCC(CCc2c[nH]c3ccccc23)CC1 | inactive | – | > 1 | 6.5 | 40 | 0.45 | – | inactive | – | – | –
COc1ccc2[nH]cc(CC3CCNCC3)c2c1 | inactive | – | > 1 | > 100 | 9 | 1 | – | inactive | – | – | –
c1ccc2c(CCCC3CCNCC3)c[nH]c2c1 | – | 56 | 0.06 | 3 | 0.5 | 0.04 | 8 | – | – | – | –
Cn1cc(CCC2CCNCC2)c2ccccc21 | – | – | 0.4 | 30 | 1.3 | 0.4 | – | inactive | – | – | inactive
CN(C)CCCN1c2ccccc2CCc2ccc(Cl)cc21 [CLOMIPRAMINE] | – | 45 | – | 1 | – | – | 6.5 | – | – | – | –
Cc1[nH]c2ccccc2c1CCC1CCNCC1 | inactive | >100 | > 1 | 23 | 6.5 | 2.5 | – | – | – | – | –
COc1ccc2[nH]cc(CCC3CCNCC3)c2c1 | inactive | – | > 1 | 20 | 3 | 0.14 | – | inactive | – | – | –
